As a reminder, the inhibition is the drop in the measured response relative to a control, in per cent. By residual activity is commonly meant the share of the control activity or signal that is left under treatment. Read a low residual activity as a large loss of activity.

Results on three compounds are retold here after ChEMBL document CHEMBL5696442, “Discovery of type II inhibitors of TGFβ-activated kinase 1 (TAK1) and mitogen-activated protein kinase kinase kinase kinase 2 (MAP4K2)” (J Med Chem, 2015).

Calls of active or inactive are those of the source. No cut-off for these calls is given here.

For test [1], the target named is Cyclin-dependent kinase 18 (Homo sapiens) (UniProt Q07002). Briefly: Inhibition of PCTK3 (unknown origin) at 1 uM by Ambit Kinomescan binding assay relative to control. In a few lines:
(§1)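 In vitro ATP-site competition binding assay against a panel of over 420 kinases (KinomeScan), with compound tested at 10 or 1 μM.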

In test [2] the target is T1, Serine/threonine-protein kinase TAO2 (Homo sapiens) (UniProt Q9UL54).
T1 sequence (whole entry): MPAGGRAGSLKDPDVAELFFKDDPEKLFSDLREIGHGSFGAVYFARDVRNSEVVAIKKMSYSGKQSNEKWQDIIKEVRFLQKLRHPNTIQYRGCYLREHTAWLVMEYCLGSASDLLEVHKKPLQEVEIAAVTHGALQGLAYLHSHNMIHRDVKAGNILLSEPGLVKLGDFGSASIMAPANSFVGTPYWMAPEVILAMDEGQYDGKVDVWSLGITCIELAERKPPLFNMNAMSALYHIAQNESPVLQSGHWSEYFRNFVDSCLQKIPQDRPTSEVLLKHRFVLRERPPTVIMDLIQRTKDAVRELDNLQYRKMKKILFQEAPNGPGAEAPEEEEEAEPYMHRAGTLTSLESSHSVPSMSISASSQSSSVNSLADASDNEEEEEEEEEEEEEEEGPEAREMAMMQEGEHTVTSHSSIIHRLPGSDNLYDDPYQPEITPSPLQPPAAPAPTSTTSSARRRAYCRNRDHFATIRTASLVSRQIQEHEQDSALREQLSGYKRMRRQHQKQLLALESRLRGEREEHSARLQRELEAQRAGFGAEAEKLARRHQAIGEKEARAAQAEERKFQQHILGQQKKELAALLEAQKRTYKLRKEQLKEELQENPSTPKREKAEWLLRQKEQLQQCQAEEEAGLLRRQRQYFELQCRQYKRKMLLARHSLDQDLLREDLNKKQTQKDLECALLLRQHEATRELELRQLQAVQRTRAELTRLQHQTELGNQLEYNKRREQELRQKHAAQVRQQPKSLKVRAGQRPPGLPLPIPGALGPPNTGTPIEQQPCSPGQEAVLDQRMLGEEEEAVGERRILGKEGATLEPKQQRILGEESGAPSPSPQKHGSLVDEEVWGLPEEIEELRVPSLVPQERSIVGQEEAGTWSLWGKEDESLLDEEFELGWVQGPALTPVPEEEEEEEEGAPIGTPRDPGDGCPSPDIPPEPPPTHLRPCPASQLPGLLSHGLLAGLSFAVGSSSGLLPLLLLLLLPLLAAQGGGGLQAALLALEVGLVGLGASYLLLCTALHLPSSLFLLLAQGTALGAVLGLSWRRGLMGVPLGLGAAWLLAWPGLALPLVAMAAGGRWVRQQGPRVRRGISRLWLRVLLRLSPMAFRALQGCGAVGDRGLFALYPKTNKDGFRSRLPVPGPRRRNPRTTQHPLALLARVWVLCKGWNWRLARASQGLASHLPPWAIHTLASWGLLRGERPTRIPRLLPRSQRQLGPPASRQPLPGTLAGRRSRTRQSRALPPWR
Briefly: Inhibition of TAOK2 (unknown origin) at 1 uM by Ambit Kinomescan binding assay relative to control.

Test [3] deals with Tyrosine-protein kinase JAK1 (Homo sapiens) (UniProt P23458). Briefly: Inhibition of JAK1 in human A-375 cells at 0.05 uM by KiNativ Profiling analysis relative to control. In kind it is cell-based.
Test [4] deals with Cyclin-dependent kinase-like 5 (Homo sapiens) (UniProt O76039). Kind of test: Inhibition of CDKL5 (unknown origin) at 1 uM by Ambit Kinomescan binding assay relative to control; values are per cent of control.
In test [5] the target is Tyrosine-protein kinase receptor UFO (Homo sapiens) (UniProt P30530). Kind of test: Inhibition of AXL (unknown origin) at 10 uM by Ambit Kinomescan binding assay. In a few lines:
as §1

Test [6] deals with Cytoplasmic tyrosine-protein kinase BMX (Homo sapiens) (UniProt P51813). Kind of test: Inhibition of BMX (unknown origin) at 10 uM by Ambit Kinomescan binding assay relative to control.
Test [7] deals with MAST1/MAST2 (Homo sapiens) (UniProt Q9Y2H9+Q6P0Q8). Briefly: Inhibition of MAST1/2 K2 labeling site in human Huh-7 cells at 1 uM by KiNativ Profiling analysis relative to control. In kind it is cell-based.
Test [8] concerns the target Phosphatidylinositol 4-kinase alpha (Homo sapiens) (UniProt P42356). Kind of test: Inhibition of PI4KA ATP labeling site in human Huh-7 cell lysate at 1 uM by KiNativ Profiling analysis relative to control. In kind it is subcellular.

Cyclin-dependent kinase 18 (Homo sapiens), sequence (Q07002 whole entry): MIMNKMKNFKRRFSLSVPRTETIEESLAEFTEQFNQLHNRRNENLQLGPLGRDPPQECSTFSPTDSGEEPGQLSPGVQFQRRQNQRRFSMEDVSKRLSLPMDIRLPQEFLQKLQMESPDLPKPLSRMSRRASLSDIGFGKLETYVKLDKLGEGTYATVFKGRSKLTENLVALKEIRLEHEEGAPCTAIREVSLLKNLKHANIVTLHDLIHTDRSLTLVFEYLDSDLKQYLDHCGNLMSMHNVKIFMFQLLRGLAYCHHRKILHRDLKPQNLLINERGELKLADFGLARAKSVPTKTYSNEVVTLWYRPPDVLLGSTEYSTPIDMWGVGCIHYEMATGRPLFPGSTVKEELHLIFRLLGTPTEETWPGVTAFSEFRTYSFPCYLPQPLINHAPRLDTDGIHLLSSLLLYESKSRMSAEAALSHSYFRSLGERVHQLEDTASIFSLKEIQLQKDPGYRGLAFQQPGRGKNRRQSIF
Phosphatidylinositol 4-kinase alpha (Homo sapiens), sequence (P42356 whole entry, looked up): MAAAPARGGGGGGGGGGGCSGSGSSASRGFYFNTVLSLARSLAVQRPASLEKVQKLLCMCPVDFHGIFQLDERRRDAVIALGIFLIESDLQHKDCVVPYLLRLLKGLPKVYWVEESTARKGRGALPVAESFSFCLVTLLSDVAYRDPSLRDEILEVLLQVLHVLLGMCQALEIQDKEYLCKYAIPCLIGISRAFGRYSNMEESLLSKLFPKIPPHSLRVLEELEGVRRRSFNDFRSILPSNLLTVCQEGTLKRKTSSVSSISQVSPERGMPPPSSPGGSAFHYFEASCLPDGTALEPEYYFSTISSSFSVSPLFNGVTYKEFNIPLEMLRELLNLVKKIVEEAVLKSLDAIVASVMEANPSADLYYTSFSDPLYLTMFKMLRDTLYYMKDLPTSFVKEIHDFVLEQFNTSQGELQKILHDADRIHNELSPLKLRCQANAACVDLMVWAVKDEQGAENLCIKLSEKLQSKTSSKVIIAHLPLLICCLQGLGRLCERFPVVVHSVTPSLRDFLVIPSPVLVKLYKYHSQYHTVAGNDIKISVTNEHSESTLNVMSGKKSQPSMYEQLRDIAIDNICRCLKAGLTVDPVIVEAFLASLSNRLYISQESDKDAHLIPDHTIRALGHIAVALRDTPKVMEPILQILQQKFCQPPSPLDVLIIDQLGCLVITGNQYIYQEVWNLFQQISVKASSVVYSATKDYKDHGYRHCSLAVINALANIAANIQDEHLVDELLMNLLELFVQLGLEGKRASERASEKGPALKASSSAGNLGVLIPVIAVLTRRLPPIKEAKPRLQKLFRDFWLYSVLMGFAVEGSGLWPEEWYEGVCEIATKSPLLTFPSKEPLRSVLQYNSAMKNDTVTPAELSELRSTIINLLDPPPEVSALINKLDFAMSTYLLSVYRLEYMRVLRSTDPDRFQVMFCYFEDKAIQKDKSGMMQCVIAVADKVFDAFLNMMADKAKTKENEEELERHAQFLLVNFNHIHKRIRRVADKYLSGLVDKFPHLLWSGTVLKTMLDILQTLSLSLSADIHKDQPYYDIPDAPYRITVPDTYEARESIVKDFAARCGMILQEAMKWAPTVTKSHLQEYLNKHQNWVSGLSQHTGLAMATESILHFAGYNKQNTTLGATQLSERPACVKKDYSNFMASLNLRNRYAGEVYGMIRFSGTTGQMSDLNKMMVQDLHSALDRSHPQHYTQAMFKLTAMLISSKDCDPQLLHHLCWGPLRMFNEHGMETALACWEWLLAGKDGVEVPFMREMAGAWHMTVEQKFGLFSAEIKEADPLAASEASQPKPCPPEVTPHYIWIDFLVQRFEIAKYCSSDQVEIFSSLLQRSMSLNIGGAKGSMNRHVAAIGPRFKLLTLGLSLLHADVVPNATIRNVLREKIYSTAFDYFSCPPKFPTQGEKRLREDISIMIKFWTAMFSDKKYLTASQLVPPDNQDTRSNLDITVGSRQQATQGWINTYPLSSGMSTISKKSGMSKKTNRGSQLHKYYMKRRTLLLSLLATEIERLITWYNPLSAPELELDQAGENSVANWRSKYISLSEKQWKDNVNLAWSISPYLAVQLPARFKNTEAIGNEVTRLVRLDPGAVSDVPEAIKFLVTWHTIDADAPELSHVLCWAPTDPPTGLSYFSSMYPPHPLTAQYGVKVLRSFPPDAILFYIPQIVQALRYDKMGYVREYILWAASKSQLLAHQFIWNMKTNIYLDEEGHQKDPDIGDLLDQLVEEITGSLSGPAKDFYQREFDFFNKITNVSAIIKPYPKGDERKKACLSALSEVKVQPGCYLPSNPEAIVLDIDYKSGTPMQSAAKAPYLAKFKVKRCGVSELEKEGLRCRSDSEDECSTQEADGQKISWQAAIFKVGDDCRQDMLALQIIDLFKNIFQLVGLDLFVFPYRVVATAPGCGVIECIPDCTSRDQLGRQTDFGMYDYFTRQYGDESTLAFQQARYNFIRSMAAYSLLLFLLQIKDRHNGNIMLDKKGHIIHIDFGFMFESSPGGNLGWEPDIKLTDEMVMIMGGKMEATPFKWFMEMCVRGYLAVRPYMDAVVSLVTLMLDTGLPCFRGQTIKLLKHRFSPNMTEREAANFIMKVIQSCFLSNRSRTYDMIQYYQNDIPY
Cytoplasmic tyrosine-protein kinase BMX (Homo sapiens), sequence (P51813 whole entry): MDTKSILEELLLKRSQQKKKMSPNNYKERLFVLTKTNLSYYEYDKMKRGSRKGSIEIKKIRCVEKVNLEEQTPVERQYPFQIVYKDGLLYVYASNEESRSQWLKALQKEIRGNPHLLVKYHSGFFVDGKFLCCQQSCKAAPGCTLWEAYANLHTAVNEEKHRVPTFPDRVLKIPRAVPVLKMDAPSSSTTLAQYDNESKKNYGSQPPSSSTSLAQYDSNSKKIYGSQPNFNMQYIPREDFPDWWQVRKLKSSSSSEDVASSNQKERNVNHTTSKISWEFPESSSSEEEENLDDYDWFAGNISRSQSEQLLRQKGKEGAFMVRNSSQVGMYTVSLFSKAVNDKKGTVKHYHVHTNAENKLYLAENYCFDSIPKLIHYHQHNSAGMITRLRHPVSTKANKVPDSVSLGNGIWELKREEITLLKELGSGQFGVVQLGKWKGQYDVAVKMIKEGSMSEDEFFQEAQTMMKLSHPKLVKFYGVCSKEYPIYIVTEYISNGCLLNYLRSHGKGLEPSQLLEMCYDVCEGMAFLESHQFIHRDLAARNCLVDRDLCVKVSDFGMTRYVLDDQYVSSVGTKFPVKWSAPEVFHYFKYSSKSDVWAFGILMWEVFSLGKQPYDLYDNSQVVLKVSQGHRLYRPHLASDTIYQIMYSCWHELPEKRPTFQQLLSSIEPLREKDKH
Cyclin-dependent kinase-like 5 (Homo sapiens), sequence (O76039 whole entry): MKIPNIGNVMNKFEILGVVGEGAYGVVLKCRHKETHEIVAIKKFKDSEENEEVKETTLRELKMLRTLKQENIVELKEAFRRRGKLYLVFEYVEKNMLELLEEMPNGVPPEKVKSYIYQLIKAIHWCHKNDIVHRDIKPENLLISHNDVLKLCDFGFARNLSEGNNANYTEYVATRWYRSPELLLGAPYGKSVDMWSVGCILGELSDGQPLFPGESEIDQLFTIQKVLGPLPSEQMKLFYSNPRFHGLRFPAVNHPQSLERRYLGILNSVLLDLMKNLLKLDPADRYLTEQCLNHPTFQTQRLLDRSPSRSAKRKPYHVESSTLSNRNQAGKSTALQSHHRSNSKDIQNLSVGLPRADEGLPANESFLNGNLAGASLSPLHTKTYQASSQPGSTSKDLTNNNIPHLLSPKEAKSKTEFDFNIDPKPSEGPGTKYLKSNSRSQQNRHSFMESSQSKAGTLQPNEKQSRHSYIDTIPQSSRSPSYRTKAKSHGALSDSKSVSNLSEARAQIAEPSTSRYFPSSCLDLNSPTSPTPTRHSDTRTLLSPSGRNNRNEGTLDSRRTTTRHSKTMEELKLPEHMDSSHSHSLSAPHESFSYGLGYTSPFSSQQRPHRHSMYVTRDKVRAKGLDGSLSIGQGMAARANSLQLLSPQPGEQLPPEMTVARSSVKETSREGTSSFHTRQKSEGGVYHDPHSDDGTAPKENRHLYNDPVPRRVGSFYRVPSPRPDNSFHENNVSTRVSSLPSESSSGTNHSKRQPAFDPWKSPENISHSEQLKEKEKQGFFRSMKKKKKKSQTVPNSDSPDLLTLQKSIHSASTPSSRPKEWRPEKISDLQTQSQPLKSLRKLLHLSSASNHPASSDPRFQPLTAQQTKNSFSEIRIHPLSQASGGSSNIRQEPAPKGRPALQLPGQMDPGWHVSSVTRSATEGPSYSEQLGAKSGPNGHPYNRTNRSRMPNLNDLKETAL
Tyrosine-protein kinase receptor UFO (Homo sapiens), sequence (P30530 whole entry): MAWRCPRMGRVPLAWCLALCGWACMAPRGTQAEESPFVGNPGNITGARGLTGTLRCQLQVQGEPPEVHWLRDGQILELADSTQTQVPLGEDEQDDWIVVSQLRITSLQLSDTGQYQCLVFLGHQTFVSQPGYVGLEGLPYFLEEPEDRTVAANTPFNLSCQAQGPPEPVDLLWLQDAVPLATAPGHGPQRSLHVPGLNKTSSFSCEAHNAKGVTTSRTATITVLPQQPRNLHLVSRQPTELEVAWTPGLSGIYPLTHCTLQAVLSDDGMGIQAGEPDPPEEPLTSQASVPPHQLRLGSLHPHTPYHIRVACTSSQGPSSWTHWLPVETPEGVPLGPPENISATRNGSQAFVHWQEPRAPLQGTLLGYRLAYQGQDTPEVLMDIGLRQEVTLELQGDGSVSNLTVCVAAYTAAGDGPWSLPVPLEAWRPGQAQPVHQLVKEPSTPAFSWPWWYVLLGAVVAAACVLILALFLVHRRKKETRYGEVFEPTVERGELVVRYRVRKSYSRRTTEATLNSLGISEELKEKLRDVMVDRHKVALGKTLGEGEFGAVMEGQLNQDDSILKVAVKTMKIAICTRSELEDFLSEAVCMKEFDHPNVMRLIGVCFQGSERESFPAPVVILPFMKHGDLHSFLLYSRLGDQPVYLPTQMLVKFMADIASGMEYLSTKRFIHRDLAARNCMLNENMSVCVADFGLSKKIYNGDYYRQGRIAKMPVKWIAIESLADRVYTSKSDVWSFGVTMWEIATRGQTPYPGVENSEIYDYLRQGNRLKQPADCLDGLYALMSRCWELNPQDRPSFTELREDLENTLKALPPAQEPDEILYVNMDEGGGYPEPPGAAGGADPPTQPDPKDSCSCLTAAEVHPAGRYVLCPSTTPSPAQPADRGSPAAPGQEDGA

On to `CCN1CCN(Cc2ccc(NC(=O)c3ccc(C)c(/C=C/c4cnc5[nH]ccc5c4OC)c3)cc2C(F)(F)F)CC1`, for which the figures for the inhibition in test [1], in test [2] and in test [3] were 84%, 16% and 12.3%, respectively. This compound registered a residual activity in test [4] of 100%.
With `CCN1CCN(Cc2ccc(NC(=O)c3ccc(C)c(Oc4ccnc5[nH]ccc45)c3)cc2C(F)(F)F)CC1`, the inhibition result in test [5] was “inactive”. Further, the inhibition in test [6] was 2.4%; in test [7], -7.1%.
`CNc1cc(Oc2cc(C(=O)Nc3cc(N4CCN(C)CC4)cc(C(F)(F)F)c3)ccc2C)ncn1`: the inhibition in test [8] worked out at 2%.
